Source: ChEMBL document CHEMBL4020803, “Structure-based identification of inhibitors targeting obstruction of the HIVgp41 N-heptad repeat trimer” (Bioorg Med Chem Lett, 2017)
The source made the active and inactive calls. The rule behind the calls is not given here.

Tests used:
TZM = test: Cytotoxicity against human TZM-bl cells assessed as decrease in cell viability at 25 uM after 6 hrs; assay type: cell-based
Method in brief: (§1)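 Viability measured in the same wells as the fusion read-out, using the combined luciferase/cell-viability kit. TZM-bl and HL2/3 cells were pretreated with 25 μM compound, DMSO or 1 μM C34, then co-cultured 6 h at 37 °C, 5% CO2. Duplicate wells per compound.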

[1] = test system: Human immunodeficiency virus 1; test: Antiviral activity against VSV-G pseudotyped HIV1 assessed as inhibition of virus entry by cell-based assay; assay type: functional
Method in brief: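 VSV-G-pseudotyped HIV-1 (pNL4-3.HSA.R-E- plus pCMV-VSV-G, made by PEI transfection), tested at 25 μM. TZM-bl cells (10^4/well) and MOI 0.1 virus were each pretreated 1 h at 37 °C. Compound medium was replaced with the treated virus, then spinoculation at 1,000 × g for 1 h at room temperature and 1 h at 37 °C. Cells were washed, grown 48 h drug-free, and read by luciferase. Bafilomycin A1 control.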

[2] = Cytotoxicity against human HL2/3 cells assessed as decrease in cell viability at 25 uM after 6 hrs; assay type: cell-based; conditions: hl2/3, 6 h; method in brief: as §1
[3] = test system: Human immunodeficiency virus 1; test: Inhibition of HIV1 gp41-induced cell-cell fusion between viral protein expressing human HL2/3 cells and TZM-bl target cells at 25 uM preincubated with cells followed by co-incubation for 6 hrs by luciferase reporter gene assay relative to control
Method in brief: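 TZM-bl receptor cells seeded a day ahead, then TZM-bl and HL2/3 effector cells pretreated with 25 μM compound (DMSO stock diluted in complete medium), DMSO alone (maximum signal) or 1 μM C34 (maximum inhibition); cells co-incubated 6 h at 37 °C, 5% CO2. Fusion read by luciferase in a combined luciferase/viability kit; signal normalized to controls. Duplicate wells per compound.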

[4] = test system: Human immunodeficiency virus 1; test: Antiviral activity against HIV1 assessed as inhibition of viral entry into human TZM-bl cells at 25 uM preincubated with cells for 1 hr followed by inoculation with 1 hr compound pretreated virus measured 48 hrs post compound wash out by luciferase reporter gene assay relative to control; assay type: functional; conditions: for inhibition at 25 µM: Human immunodeficiency virus 1, TZM-bl
Method in brief: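 HIV-1 made by PEI co-transfection of pNL4-3.HSA.R-E- and pHXB2-env; titer set by X-Gal staining on TZM-bl. TZM-bl seeded 10^4/well a day ahead, pretreated 1 h at 37 °C with 25 μM compound, DMSO or 1 μM C34. Virus (MOI 0.1) preincubated 1 h with the same treatment, added, spinoculated 1,000 × g 1 h RT, 1 h 37 °C, washed, luciferase read at 48 h, normalized.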

| Structure (SMILES) | Activity (TZM) | inhibition [1] | Activity [2] | inhibition [3] [%] | inhibition at 25 µM [4] [%] | inhibition [4] |
| --- | --- | --- | --- | --- | --- | --- |
| Cn1c(SCC(=O)N/N=C/c2cc(Br)cc(Br)c2O)nc2ccccc21 | Non-Toxic | inactive | Non-Toxic | > 50 | > 50 |  |
| Cc1ccc(CNC(=O)c2oc3ccc(S(=O)(=O)N4CCC5(CC4)OCCO5)cc3c2C)cc1 | Non-Toxic | inactive | Non-Toxic | > 50 | > 50 |  |
| COc1ccc(-c2cc(C(=O)NCc3ccc(Cl)cc3)n[nH]2)cc1S(=O)(=O)N1CCOCC1 |  |  |  |  |  | inactive |
| CCn1c(SCC(=O)N/N=C/c2cccc(Oc3ccccc3)c2)nnc1-c1ccc(OC)cc1 |  |  |  |  |  | inactive |
